# Screening results: PubChem BioAssay, several laboratories
# SKN-1 block: suppressors of acrylamide-induced Pgst-4::GFP reporter in worms, primary screen, SKN-1 inhibitor project, whole organism, uHTS, GFP/RFP fluorescence ratio, strain VP596; C. elegans VP596 Pgst-4::GFP/RFP ratio, 24 h; AID 624304, 2012; 0.49% of 360,000 active; inhibition, % at 21.8 µM;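 active = interference check ratio from 0.5 to 1.5 plus GFP to RFP signal ratio inhibition reaching or exceeding a fixed threshold, cut at about 30% in these data, passing the limit was not always enough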
# MsrA inh: bovine MsrA enzyme inhibitors, primary screen, biochemical, absorbance, HTS | AID 651718, 2012 | purified bovine MsrA, absorbance read-out | inhibition, % at 15.5 µM | 0.75% of 360,000 active; in the data active = inhibition above about 4.5%;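 note: 0% = vehicle wells with enzyme and 100% = reference inhibitor wells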
# MT1-MMP act inh: blockers of MT1-MMP proenzyme processing, primary screen, HT1080 RFP-PRO-GFP cells, GFP/RFP fluorescence; Matrix metalloproteinase-14 (Homo sapiens), P50281; GFP/RFP ratio fluorescence, overnight; percent of plate control window, DMSO zero; GFP/RFP ratio change, % at 20 µM; 0.061% of 360,000 active; AID 651647, 2012;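 active = GFP/RFP ratio change of at least 30% with cell ATP level not reduced by more than half and red fluorescence within 50% of control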
#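 Assay system: HT1080 RFP-PRO-GFP cells. Benchmarks: DMSO vehicle wells and RFP-L50D-GFP reporter cell wells. Times: overnight cell settling, then overnight compound exposure, 37 °C, 5% CO2. Compound: 20 µM single dose, 1% DMSO. Read-out basis: GFP/RFP fluorescence ratio.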
# MIN6 prolif: inducers of MIN6 beta-cell proliferation, primary screen, ATP luminescence, uHTS. MIN6 cells proliferation, ATPlite luminescence, 48 h; cells starved in 0.2% serum; 100% = growth in 10% serum. proliferation, % at 10 µM. 0.29% of 330,000 active;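 active = compounds whose signal lies at least 3.5 SD above the mean of all wells on their plate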;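 note: 0% = DMSO-treated cells in low-serum medium and 100% = 10% serum control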
# DAGLB inhibitor: DAGLB lipase inhibitors, primary screen, biochemical, fluorescence, HTS; 0.059% of 340,000 active; inhibition, % at 5.17 µM; HEK293T DAGLB membrane lysate, EnzChek fluorogenic substrate; in the data active = inhibition above about 34%;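 note: 0% = enzyme with vehicle and 100% = wells lacking enzyme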
# Target sequence (Q8NCG7 whole entry, looked up): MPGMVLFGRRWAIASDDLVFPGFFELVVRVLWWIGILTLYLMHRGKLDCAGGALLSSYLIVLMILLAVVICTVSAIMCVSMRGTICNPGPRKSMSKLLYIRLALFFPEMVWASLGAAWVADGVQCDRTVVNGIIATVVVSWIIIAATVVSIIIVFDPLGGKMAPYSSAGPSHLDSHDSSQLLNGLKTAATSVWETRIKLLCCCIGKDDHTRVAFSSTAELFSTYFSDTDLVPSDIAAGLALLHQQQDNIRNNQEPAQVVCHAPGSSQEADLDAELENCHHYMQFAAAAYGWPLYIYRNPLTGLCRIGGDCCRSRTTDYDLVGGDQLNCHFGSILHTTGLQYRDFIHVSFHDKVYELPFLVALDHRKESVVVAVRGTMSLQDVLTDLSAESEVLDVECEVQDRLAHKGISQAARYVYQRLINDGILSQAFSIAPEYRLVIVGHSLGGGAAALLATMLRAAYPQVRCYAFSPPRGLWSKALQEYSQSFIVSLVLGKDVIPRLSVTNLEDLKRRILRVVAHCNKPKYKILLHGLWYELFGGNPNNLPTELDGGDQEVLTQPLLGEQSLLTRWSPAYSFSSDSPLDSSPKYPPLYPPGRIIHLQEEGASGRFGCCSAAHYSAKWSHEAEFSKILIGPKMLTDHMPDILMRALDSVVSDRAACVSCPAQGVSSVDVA
# MsrA act: bovine MsrA enzyme activators, primary screen, biochemical, absorbance, HTS; Methionine sulfoxide reductase A (Bos taurus); purified bovine MsrA, absorbance read-out; activation, % at 10.6 µM; 0.3% of 360,000 active; in the data active = activation above about 7.5%;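 note: 0% = vehicle and 100% = reference activator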
# * marks the source's active call; other numbers are inactive results; x = no result shown. This is a sample that favours compounds with a hit; in the whole collection about 1.8% have one here.
SMILES,SKN-1 block,MsrA inh,MT1-MMP act inh,MIN6 prolif,DAGLB inhibitor,MsrA act
c1ccc(N2CCN(c3nc4ccccc4n4nnnc34)CC2)cc1,20,-1,-33,-2,-7,-4
CCn1c(SCC(=O)Nc2ccc(NC(=O)c3cccs3)cc2)nnc1-c1cccnc1,35*,0,-4,-2,0,-3
CC1CCC(NC(=O)c2cccn2C)CC1 (stereo not drawn),12,-1,0,x,4,0
Cc1cc(C)nc(N/N=C/c2ccccc2)n1,11,x,-2,3,2,-5
O=C(CN1CCN(S(=O)(=O)c2ccccc2)CC1)N1CCc2ccccc21,-3,-1,-1,-1,0,-4
N#Cc1ccc(CN2CCN(C(=O)c3cc(C4CC4)nn3-c3ccccc3)CC2)cc1,38*,0,3,-1,-2,-2
COC(=O)c1ccc(CSc2nc(N)cc(N)n2)cc1,14,-1,4,-2,0,2
N=c1c(C(=O)NCc2ccco2)cc2c(=O)n3ccccc3nc2n1Cc1ccccc1,21,-1,0,-2,3,-2
Fc1ccc(-c2csc(Nc3ccccn3)n2)c(F)c1,60*,-1,-1,-4,-4,-6
CCCc1c(Cc2cccc(F)c2)ncn1CCc1ccccc1OC,x,0,x,x,x,x
Cc1oc(-c2ccc(-c3ccccc3)cc2)nc1CN(CCO)C(C)C,16,-1,2,-3,-1,-2
O=[N+]([O-])c1cccc(/C=C/c2ccccn2)c1,36*,1,0,-2,-5,-10
COc1cc(/C=N/NC(=O)c2cccc(N3CCCC3=O)c2)ccc1O,-10,5.4*,1,0,1,-4
Cc1cc(N2CCN(C(=O)OC(C)(C)C)C[C@H]2C)ccc1N1CCN(Cc2ccccc2)[C@@H](C)C1,x,-2,x,x,x,x
COc1ccc(C(=O)Nc2ccccc2-c2nnn(CC(=O)Nc3ccc4c(c3)OCCO4)n2)cc1,-17,0,2,-2,0,8.5*
O=Cc1ccc(-c2ccc([N+](=O)[O-])cc2Cl)o1,-9,5.5*,-3,x,5,3
c1ccc(-c2ccc(OCCCNC3CCCC3)cc2)cc1,55*,-1,-3,-4,x,-4
CC(=O)C1=C(C)NC(=S)NC1c1ccccc1 (stereo not drawn),x,1,x,x,x,x
Cn1c(-c2ccc(CN3CCCCC3)o2)nc2ccccc21,36*,0,-1,-1,1,-3
CCOC(=O)c1c(C)c(C)n2c1NC(=O)C2,46*,0,-1,x,x,-4
CCOC(=O)COn1c(-c2cccc(Cl)c2)nc2ccc([N+](=O)[O-])cc21,38*,0,-1,-1,-1,-4
Cc1cc2cc(CNC(=O)c3ccc(S(=O)(=O)N4CCCC4)cc3)ccc2n1C,46*,0,16,-1,3,-4
COc1ccc([N+](=O)[O-])cc1NCc1cccc([N+](=O)[O-])c1,7,-2,1,-1,4,-3
C[C@H](CO)N1C[C@H](C)[C@@H](CN(C)C(=O)Nc2ccc(-c3cccs3)cc2)OCc2cn(nn2)CCCC1=O,x,1,x,x,x,x
Cc1ccc(C(=O)NC(=S)Nc2ccccc2C(F)(F)F)c(C)c1,32*,0,0,-4,-23,-1
SMILES,SKN-1 block,MsrA inh,MT1-MMP act inh,MIN6 prolif,DAGLB inhibitor,MsrA act
O=C(COC(=O)/C=C/c1ccc2c(c1)OCO2)NC1CC1,-8,3,-1,3,0,-7
Cc1ccc(N/C=C(/C#N)c2ccsc2)cc1,13,3,-1,-2,0,-2
CC(C)CNc1cccc2c1S(=O)(=O)N(Cc1ccc(F)cc1)[C@@H](C)[C@H](c1ccccc1)O2,x,1,x,x,x,x
CN(C)c1ccc(/C=C(\NC(=O)c2ccccc2)C(=O)NCc2ccncc2)cc1,8,4.7*,3,0,-2,-4
CCc1ccc(NCc2nc(-c3ccccc3)no2)cc1,42*,1,8,0,-11,-5
CCCCC(=O)N1CCN(c2nc3ccc(OCC)cc3s2)CC1,7,0,1,-1,1,0
Cc1[nH]c2ccccc2c1SCCN,9,0,-4,-5,2,-1
CC(=O)c1cccc(CN2CCCCC2C(=O)Nc2ccc(Oc3ccccc3)nc2)c1 (stereo not drawn),19,2,0,-3,2,-1
OCCN(CCO)c1ccc(C(c2ccccc2Cl)c2ccc(N(CCO)CCO)cc2Cl)c(Cl)c1,36*,x,5,0,4,-3
C#CCSc1nc(=O)c2cccnc2n1-c1ccc(C)cc1,-18,1,3,0,-5,-7
CCc1cccc(C)c1NC(=S)NCc1ccc2c(c1)cc(C)n2C,97*,-1,50,-7,8,-3
CCOC(=O)C1=C(COC(=O)c2ccc([N+](=O)[O-])s2)NC(=O)NC1C (stereo not drawn),-19,3,4,-3,-2,19*
COc1cc2c(cc1OC)C(c1ccccc1)N(C(=O)CCl)CC2 (stereo not drawn),34*,3,0,-4,1,-1
Cc1ccc(-c2noc(CNc3ccccc3)n2)cc1,-28,1,0,-3,-9,-1
COC(=O)c1cccc2c([N+](=O)[O-])c(NC(C)=O)cc(C(=O)OC)c12,x,0,x,x,x,x
Cc1ccc(S(=O)(=O)Nc2cc(=O)[nH]c3c2CCC3)cc1,13,0,3,0,0,-8
CCn1c(CSc2nnc3ccccn23)nc2cc(C(=O)O)ccc21,65,-1,42*,-5,2,-11
